Screening data: PubChem, Sanford-Burnham Center for Chemical Genomics
LMPTP block = LMPTP (human) inhibition; P24666; 360,000 tested, 0.22% active; recombinant LMPTP-A, OMFP fluorogenic substrate, fluorescence intensity; AID 651560; inhibition, % at 20 µM;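 active = compounds that cut the enzyme signal by at least half of the control window in the single-dose screen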
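material = LMPTP-A | quantity = 0.625 nM enzyme | reagent = OMFP substrate, 400 µM final | buffer or medium = Bis-Tris pH 6.0, DTT, detergent | detection = endpoint fluorescence intensity from OMFP dephosphorylation | dosing = single 20 µM dose | read-out basis = % inhibition relative to no-enzyme and uninhibited control wells | control set = no-enzyme and uninhibited controls | timing = 50 min at room temperature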
STEP inh = inhibitors of human striatal-enriched phosphatase STEP | recombinant STEP, OMFP fluorogenic substrate, fluorescence | inhibition, % at 20 µM | 360,000 tested, 0.25% active;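 active = inhibition at 20 µM, scaled per plate between control wells, above about 37%, limit read from the data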
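Material: STEP (striatal-enriched tyrosine phosphatase) enzyme, cell-free | Medium: 50 mM Bis-Tris pH 6.0 with 2.5 mM DTT and 0.005% Tween 20 | Read-out: Percent inhibition scaled to no-enzyme and uninhibited-enzyme controls, plate-pattern corrected | Signal: Fluorescence read at 480 nm ex / 540 nm em | Times: 20 min reaction, room temperature, in the dark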
Rpn11 block = Rpn11 (human) deubiquitinase inhibition | O00487 | human 26S proteasome, Ub4-pepOG fluorescence polarization; 20S core pre-blocked with epoxomicin | inhibition, % at 20 µM | 360,000 tested, 0.59% active;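 active = inhibition at 20 µM, scaled to each plate's controls, above about 33%, limit read from the data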
Scp-1 inhibitor = inhibitors of human Scp-1 phosphatase. Q9GZU7. Recombinant Scp1, phosphopeptide, malachite green phosphate absorbance. inhibition, % at 20 µM. 340,000 tested, 0.88% active. AID 493091;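 active = inhibition above about 50% at 20 µM, limit read from the data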
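Material – SCP-1 phosphatase catalytic domain, residues 76-261 · Buffer or medium – Acidic Tris acetate buffer with magnesium and detergent · Also added – Phospho 17-mer peptide substrate · Compound – single 20 µM dose, 1% DMSO · Times – 45 min room-temperature reaction, 5 min colour, 30 min stabiliser · Technique – Phosphate-binding colour reagent, absorbance read at 630 nm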
DNMT1 block = inhibitors of human DNMT1; DNMT1 molecular beacon, Hinp1I cleavage, fluorescence; inhibition (reported as % activation of signal), % at 10 µM; 360,000 tested, 0.83% active; AID 588458; in the data active = inhibition above about 50%
Target sequence (P26358 504-1616 limits assumed): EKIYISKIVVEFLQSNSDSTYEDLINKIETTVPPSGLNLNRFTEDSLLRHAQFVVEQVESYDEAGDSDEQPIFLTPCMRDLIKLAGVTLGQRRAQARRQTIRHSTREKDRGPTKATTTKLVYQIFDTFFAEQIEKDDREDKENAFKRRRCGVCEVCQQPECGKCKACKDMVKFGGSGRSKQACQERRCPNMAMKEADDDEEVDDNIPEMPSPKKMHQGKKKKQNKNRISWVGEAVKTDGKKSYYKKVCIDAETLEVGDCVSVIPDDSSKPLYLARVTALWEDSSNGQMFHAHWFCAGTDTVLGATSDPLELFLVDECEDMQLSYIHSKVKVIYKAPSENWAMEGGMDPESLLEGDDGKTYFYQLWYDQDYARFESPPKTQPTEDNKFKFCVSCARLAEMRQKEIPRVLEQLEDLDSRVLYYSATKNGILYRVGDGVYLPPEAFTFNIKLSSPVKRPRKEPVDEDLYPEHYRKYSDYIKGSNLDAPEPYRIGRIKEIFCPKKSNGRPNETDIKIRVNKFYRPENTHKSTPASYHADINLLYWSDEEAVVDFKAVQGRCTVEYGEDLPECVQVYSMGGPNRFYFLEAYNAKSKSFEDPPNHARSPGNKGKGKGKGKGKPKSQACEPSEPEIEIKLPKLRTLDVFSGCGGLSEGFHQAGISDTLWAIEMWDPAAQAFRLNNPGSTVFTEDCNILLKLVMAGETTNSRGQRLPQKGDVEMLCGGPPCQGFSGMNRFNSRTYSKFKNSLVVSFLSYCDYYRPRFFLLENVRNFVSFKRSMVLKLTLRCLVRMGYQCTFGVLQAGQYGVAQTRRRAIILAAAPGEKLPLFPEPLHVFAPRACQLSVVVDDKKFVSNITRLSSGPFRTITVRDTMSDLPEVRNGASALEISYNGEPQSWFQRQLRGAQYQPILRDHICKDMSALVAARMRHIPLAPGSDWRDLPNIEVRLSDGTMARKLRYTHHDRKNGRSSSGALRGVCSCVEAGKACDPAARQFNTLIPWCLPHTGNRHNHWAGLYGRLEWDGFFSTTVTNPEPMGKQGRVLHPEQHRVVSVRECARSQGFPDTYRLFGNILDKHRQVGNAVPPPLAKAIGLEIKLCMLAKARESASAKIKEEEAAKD
SUMO1-SIM PPI = alters human SUMO1 binding to SIM partners; P63165; SUMO1 binding to a labelled peptide, TR-FRET, 1 h; inhibition, % at 20 µM; 360,000 tested, 0.33% active; AID 602429; in the data active = inhibition above about 37%
Rpn11 inh conf = Rpn11 inhibition confirmation, single concentration; shares compounds with Rpn11 block; purified human 26S proteasome, Ub4-pepOG fluorescence polarization; proteasome pretreated with epoxomicin; inhibition, % at 20 µM; 1,900 tested, 29% active; AID 602318
MMP-2 counter = counter-screen for RPN11 inhibitors: inhibition of human MMP-2. AID 602330. 1,900 tested, 4% active. shares compounds with Rpn11 block. recombinant MMP-2, FRET peptide cleavage fluorescence. inhibition, % at 20 µM;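 also: human MMP-2 activated beforehand with APMA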
Thrombin inh = thrombin (bovine) inhibition counter-screen; shares compounds with Rpn11 block; bovine thrombin cleavage of Ub4-pepOG, fluorescence polarization; inhibition, % at 20 µM; 1,900 tested, 13% active;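 active = mean inhibition at least 40% at 20 µM, or signal 3 deviations below plate average, so some actives read negative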
Large screens that a line does not name were inactive (follow-up assays come after a bar, where shown). Hits are enriched below; roughly 2.3% of the tested compounds scored in any of these assays. Rule as the data show it, unless noted: active = inhibition above about 40%; inactive = the rest.

COc1cc(/C=C2\SC(=S)N(NC(=O)c3ccncc3)C2=O)ccc1O	Rpn11 block 102.6 | Rpn11 inh conf 72.6 | MMP-2 counter inactive | Thrombin inh 65.1
COc1ccc2c(c1)CCC1C2=NN(/C(C)=C/C(C)=O)C1c1cccc(F)c1 (stereo unspecified)	Rpn11 block 80 | Rpn11 inh conf inactive | MMP-2 counter inactive | Thrombin inh inactive
Cc1cc(C)n(CC(O)Cn2c3ccccc3c3ccccc32)c(=O)n1 (stereo unspecified)	Rpn11 block 48 | Rpn11 inh conf inactive | MMP-2 counter inactive | Thrombin inh inactive
COc1ccc(C(=O)N[C@H](C(=O)NC2CCCCC2)C(C)C)cc1	none
O=C1NC(c2ccccc2)N=C2Oc3ccccc3C=C12 (stereo unspecified)	none
Cc1ccc(NC(=O)C2Cc3ccccc3CN2C(=O)c2ccco2)cc1S(=O)(=O)N(C)C (stereo unspecified)	none
N#Cc1ccc(NN=Nc2ccccc2C#N)cc1	none (no result: Scp-1 inhibitor)
Cc1c(Cc2ccccc2)sc(NC(=O)/C=C/c2cccc3ccccc23)c1C(N)=O	Rpn11 block 37.5 | Rpn11 inh conf inactive | MMP-2 counter inactive | Thrombin inh inactive
COc1ccc(/C=C2\SC(=O)N(CCCC(=O)Nc3ccc(C(=O)O)cc3)C2=O)cc1OC	none
Cc1nn(-c2ccccc2)c(Cl)c1/C=C1\SC(=S)NC1=O	Rpn11 block 48 | Rpn11 inh conf inactive | MMP-2 counter inactive | Thrombin inh inactive
O=C(O)c1ccccc1Nc1ccc([N+](=O)[O-])c2nonc12	none
C=CCNC(=O)c1cccc2c1C(=O)c1ccc(N3CCOCC3)cc1S2(=O)=O	Rpn11 block 49 | Rpn11 inh conf inactive | MMP-2 counter inactive | Thrombin inh inactive
CCN(CC)CCOC(=O)c1ccc(N/C=C(/C#N)c2nc(-c3cc4ccccc4oc3=O)cs2)cc1	STEP inh 52, Rpn11 block 82, DNMT1 block 50 | Rpn11 inh conf 52 | MMP-2 counter inactive | Thrombin inh 60
Cc1cccc(N2CCN(C(=O)C3CCCCC3)CC2)c1C	none
Cc1ccc2oc(=O)c(/C=C(\O)c3ccco3)nc2c1	Rpn11 block 66.5 | Rpn11 inh conf 70.0 | MMP-2 counter inactive | Thrombin inh inactive
Nc1cccc2[nH]c(C(F)(F)F)nc12	Rpn11 block 54.2, SUMO1-SIM PPI 67.7 | Rpn11 inh conf inactive | MMP-2 counter inactive | Thrombin inh inactive
Cc1cc(C)cc(NC(=O)C2CCCN2C(=O)Oc2ccccc2)c1 (stereo unspecified)	none
COc1ccc(OC)c(/C=C/C(=O)OCC(=O)N2CCN(S(=O)(=O)c3ccc(C)cc3C)CC2)c1	none
CC(C)(C)c1nc2ccccc2c2nnc(SCC(=O)Nc3nccs3)n12	none
O=C(COc1ccc(/C=N/NC(=O)c2cc3ccccc3o2)cc1Cl)Nc1ccccc1	STEP inh 54, Rpn11 block active, Scp-1 inhibitor 80, DNMT1 block 71 | Rpn11 inh conf inactive | MMP-2 counter inactive | Thrombin inh inactive
CC1=NN(c2ccccc2)C(=O)C1C(=S)SC1CC(=O)NC1=O (stereo unspecified)	none (no result: Scp-1 inhibitor)
Cc1ccc([C@@H]2CC(=O)[C@@H]3CN(S(=O)(=O)c4ccc(C)cc4)[C@H](c4ccccc4F)C[C@@H]3N2S(=O)(=O)c2ccc(C)cc2)cc1	Rpn11 block 50.4 (no result: Scp-1 inhibitor) | Rpn11 inh conf inactive | MMP-2 counter inactive | Thrombin inh inactive
CC(C)OCC1CO1 (stereo unspecified)	none
CCn1c(SCC(=O)c2c[nH]c3ccccc23)nnc1-c1cccs1	Rpn11 block 45.8 | Rpn11 inh conf 78.5 | MMP-2 counter inactive | Thrombin inh 44.1
CCN1CC(O)=C(c2nc3ccccc3s2)C1=N	Rpn11 block 99 | Rpn11 inh conf inactive | MMP-2 counter inactive | Thrombin inh inactive
Cc1nc(SCC(=O)N(CC(C)C)C2CCS(=O)(=O)C2)c(C#N)c(C)c1C (stereo unspecified)	none
CCc1noc(C)c1C(=O)Nc1cc(Cl)ccc1-n1cncn1	none
COc1cccc(NC(=O)CN(C)C(=O)C2CCN(C(=O)c3ccccc3C)CC2)c1	none
O=C1CSC(c2nn(-c3ccccc3)cc2-c2cc3ccccc3oc2=O)N1Cc1ccco1 (stereo unspecified)	none
CCn1cc(C(=O)O)c(=O)c2cc(F)c(N/N=C/c3ccccc3[N+](=O)[O-])cc21	Rpn11 block 100.5 | Rpn11 inh conf inactive | MMP-2 counter inactive | Thrombin inh inactive
CCc1ccc(/C=C/c2c[nH]c3ccccc23)[n+](CC)c1	Rpn11 block 49.7 | Rpn11 inh conf inactive | MMP-2 counter inactive | Thrombin inh 43.0
O=C(NC12CC3CC(CC(C3)C1)C2)N1CCN(C(=O)c2ccco2)CC1	none
Cc1ccc(NC(=O)CNCCCN2CCOCC2)cc1S(=O)(=O)N1CCCCC1	none
COc1ccc(NC(=O)c2cccc3c(-c4cccnc4)coc23)cc1	Rpn11 block 63 (no result: Scp-1 inhibitor) | Rpn11 inh conf 42 | MMP-2 counter inactive | Thrombin inh inactive
Cc1ccc(-n2c(N)c(C(=O)N3CCCCC3)sc2=S)cc1	none
CCc1ccccc1NC(=O)CN1C(=O)C2CCCN2c2ncc(Cl)cc21 (stereo unspecified)	Rpn11 block 41 | Rpn11 inh conf inactive | MMP-2 counter inactive | Thrombin inh inactive
COc1cccc(Cn2c(N)c(C#N)c3nc4ccccc4nc32)c1OC	Rpn11 block 38, SUMO1-SIM PPI 40 | Rpn11 inh conf inactive | MMP-2 counter inactive | Thrombin inh inactive
CC(C)(C)c1nc2ccccc2c2nnc(SCC(=O)Nc3nc4ccccc4s3)n12	Rpn11 block 187.5 | Rpn11 inh conf 81.2 | MMP-2 counter inactive | Thrombin inh inactive
Oc1cc(Br)ccc1C=Nc1ccc(N2CCCCC2)cc1	Rpn11 block 48 | Rpn11 inh conf inactive | MMP-2 counter inactive | Thrombin inh inactive
Cc1ccc(N(Cc2ccc(C(=O)NCCSc3ccccn3)cc2)S(C)(=O)=O)cc1C	none
Cc1sc2ncn(CC(=O)Nc3cccc(S(N)(=O)=O)c3)c(=O)c2c1-c1ccccc1	none
COC1=Nc2ccccc2/C=C\c2ccccc21	none (no result: Scp-1 inhibitor)
N#CC(C#N)=Cc1ccc(-c2ccc(S(=O)(=O)N=C(N)N)cc2)o1	Rpn11 block 46 | Rpn11 inh conf inactive | MMP-2 counter 76 | Thrombin inh inactive
Cc1c(CCC(=O)O)c(=O)oc2cc(OCc3cccc(F)c3)ccc12	none
